Test results from ChEMBL document CHEMBL1123883, “Structure-activity relationships in the 2-arylcarbapenem series: synthesis of 1-methyl-2-arylcarbapenems” (1987).
In brackets after ≈: the same amount, converted by molar mass.

How the values were obtained:
[1] = test system: Enterococcus; test: Antibiotic activity was determined against Enterococcus (3); format: functional
How it was run: (§1)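 Inhibitory concentrations against the strains of each species were expressed as a ratio to the inhibitory concentration of thienamycin, the reference carbapenem, in the same strains.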

[2] = test system: Proteus; test: Antibiotic activity was determined against Proteus species (5); format: functional, Proteus sp.; how it was run: as §1
[3] = test system: Klebsiella sp.; test: Antibiotic activity was determined against Klebsiella species (5); format: functional; how it was run: as §1
[4] = test system: Pseudomonas aeruginosa; test: Antibiotic activity was determined against Pseudomonas aeruginosa (5); format: functional; how it was run: as §1
[5] = test system: Enterobacter; test: Antibiotic activity was determined against Enterobacter species (6); format: functional; how it was run: as §1
[6] = test system: Serratia; test: Antibiotic activity was determined against Serratia species (2); format: functional; how it was run: as §1
[7] = target: T1, Dipeptidase 1 (Homo sapiens) (UniProt P16444); test: Susceptibility to mammalian dehydropeptidase DHP-1 relative to thienamycin
T1 sequence (whole entry): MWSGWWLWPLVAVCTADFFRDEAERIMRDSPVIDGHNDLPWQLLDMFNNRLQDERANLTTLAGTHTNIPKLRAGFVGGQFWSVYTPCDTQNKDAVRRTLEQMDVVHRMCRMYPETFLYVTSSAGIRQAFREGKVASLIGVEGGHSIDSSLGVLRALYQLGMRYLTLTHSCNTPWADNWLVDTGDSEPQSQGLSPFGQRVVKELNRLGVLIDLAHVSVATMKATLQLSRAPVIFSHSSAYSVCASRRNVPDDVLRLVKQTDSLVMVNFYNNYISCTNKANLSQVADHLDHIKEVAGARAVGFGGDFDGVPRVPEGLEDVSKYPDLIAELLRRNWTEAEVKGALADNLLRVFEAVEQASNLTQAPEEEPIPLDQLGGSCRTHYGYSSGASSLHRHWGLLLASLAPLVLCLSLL

[8] = test system: Staphylococcus aureus; test: Antibiotic activity was determined against Staphylococcus aureus (5); format: functional; how it was run: as §1
[9] = test system: Escherichia coli; test: Antibiotic activity was determined against Escherichia coli(5); format: functional; how it was run: as §1

SMILES	MIC [1] [µg/mL]	MIC [2] [µg/mL]	MIC [3] [µg/mL]	MIC [4] [µg/mL]	MIC [5] [µg/mL]	MIC [6] [µg/mL]	Relative susceptibility [7]	MIC [8] [µg/mL]	MIC [9] [µg/mL]
C[C@@H](O)[C@H]1C(=O)N2C(C(=O)O)=C(SCCN)C[C@H]12 [THIENAMYCIN]	5 (≈ 18.4 µM)	7.5 (≈ 27.5 µM)	1.3 (≈ 4.77 µM)	5.8 (≈ 21.3 µM)	1.4 (≈ 5.14 µM)	2.5 (≈ 9.18 µM)	1	0.04 (≈ 0.147 µM)	0.3 (≈ 1.1 µM)
C[C@@H](O)[C@H]1C(=O)N2C(C(=O)[O-])=C(c3cccnc3)[C@H](C)[C@H]12.[K+]	2.5	7	7	0.05	13	13	0.7	1	12
C[C@@H](O)[C@H]1C(=O)N2C(C(=O)O)=C(c3ccc(CN)nc3)[C@H](C)[C@H]12	2.8 (≈ 8.82 µM)	2.5 (≈ 7.88 µM)	2.8 (≈ 8.82 µM)	0.08 (≈ 0.252 µM)	3.5 (≈ 11 µM)	3.2 (≈ 10.1 µM)	0.16	0.5 (≈ 1.58 µM)	1.5 (≈ 4.73 µM)
C[C@@H]1C(c2cccnc2)=C(C(=O)[O-])N2C(=O)[C@H]([C@@H](C)O)[C@@H]12.[K+]	0.15	2.5	2.5	0.03	5	22	0.1	0.15	3.5
C[C@@H](O)[C@H]1C(=O)N2C(C(=O)[O-])=C(c3cccnc3)C[C@H]12.[K+]	6	17	7	0.05	20	28	0.4	1.5	9
C[C@@H](O)[C@H]1C(=O)N2C(C(=O)[O-])=C(c3ccccc3)[C@H](C)[C@H]12.[K+]	2	3.5	0.3	0.02	0.3	1	0.25	0.2	0.5
O=C(O)C1=C(c2ccccc2)CC2CC(=O)N12 (stereo not given)	1 (≈ 4.36 µM)	0.03 (≈ 0.131 µM)	0.04 (≈ 0.174 µM)	0.03 (≈ 0.131 µM)	0.2 (≈ 0.872 µM)	0.01 (≈ 0.0436 µM)	0.35	0.02 (≈ 0.0872 µM)	0.1 (≈ 0.436 µM)
C[C@@H](O)[C@H]1C(=O)N2C(C(=O)[O-])=C(c3ccc(CO)cc3)[C@H](C)[C@H]12.[K+]	1.4	5.3	0.7	0.02	1.1	1.2	0.22	0.2	0.9
O=C(O)C1=C(c2cccnc2)CC2CC(=O)N12 (stereo not given)	0.15 (≈ 0.652 µM)	0.03 (≈ 0.13 µM)	0.02 (≈ 0.0869 µM)	0.1 (≈ 0.434 µM)	0.02 (≈ 0.0869 µM)	0.01 (≈ 0.0434 µM)	0.3	0.002 (≈ 0.00869 µM)	0.01 (≈ 0.0434 µM)
C[C@@H](O)[C@H]1C(=O)N2C(C(=O)[O-])=C(c3ccccc3)C[C@H]12.[K+]	5.7	10	1.4	0.03	4.6	10	0.2	0.5	2.5

The remaining lines, values ahead:

MIC [1] [µg/mL]	MIC [2] [µg/mL]	MIC [3] [µg/mL]	MIC [4] [µg/mL]	MIC [5] [µg/mL]	MIC [6] [µg/mL]	Relative susceptibility [7]	MIC [8] [µg/mL]	MIC [9] [µg/mL]	SMILES
						0.02			C[C@H](O)[C@H]1C(=O)N2C(C(=O)O)=C(c3ccc(CN)cc3)C[C@H]12
7.5	8	0.7	0.06	1.7	2.3	0.2	0.4	2.8	C[C@@H](O)[C@H]1C(=O)N2C(C(=O)[O-])=C(c3ccc(O)cc3)C[C@H]12.[K+]
5	15	2.3	0.02	4	7	0.28	1	2	C[C@@H](O)[C@H]1C(=O)N2C(C(=O)[O-])=C(c3ccc(CO)cc3)C[C@H]12.[K+]
9.2 (≈ 30.4 µM)	6.5 (≈ 21.5 µM)	3.2 (≈ 10.6 µM)	0.3 (≈ 0.992 µM)	11 (≈ 36.4 µM)	5.3 (≈ 17.5 µM)		1.5 (≈ 4.96 µM)	3.5 (≈ 11.6 µM)	CC(O)[C@H]1C(=O)N2C(C(=O)O)=C(c3ccc(CN)cc3)C[C@H]12 (stereo not given in full)
3 (≈ 9.48 µM)	2 (≈ 6.32 µM)	1.7 (≈ 5.37 µM)	0.13 (≈ 0.411 µM)	2.5 (≈ 7.9 µM)	6.5 (≈ 20.5 µM)	0.07	0.4 (≈ 1.26 µM)	1.6 (≈ 5.06 µM)	C[C@@H](O)[C@H]1C(=O)N2C(C(=O)O)=C(c3ccc(CN)cc3)[C@H](C)[C@H]12
8 (≈ 26.4 µM)	3.2 (≈ 10.5 µM)	3 (≈ 9.89 µM)	0.2 (≈ 0.659 µM)	5.7 (≈ 18.8 µM)	5.3 (≈ 17.5 µM)	0.1	1.9 (≈ 6.26 µM)	3 (≈ 9.89 µM)	C[C@@H](O)[C@H]1C(=O)N2C(C(=O)O)=C(c3ccc(CN)nc3)C[C@H]12
